The target in data set [1] is T1, Adrenergic receptor alpha-1 (Homo sapiens, UniProt P35348+P25100+P35368).
T1 sequence (P35348 whole entry): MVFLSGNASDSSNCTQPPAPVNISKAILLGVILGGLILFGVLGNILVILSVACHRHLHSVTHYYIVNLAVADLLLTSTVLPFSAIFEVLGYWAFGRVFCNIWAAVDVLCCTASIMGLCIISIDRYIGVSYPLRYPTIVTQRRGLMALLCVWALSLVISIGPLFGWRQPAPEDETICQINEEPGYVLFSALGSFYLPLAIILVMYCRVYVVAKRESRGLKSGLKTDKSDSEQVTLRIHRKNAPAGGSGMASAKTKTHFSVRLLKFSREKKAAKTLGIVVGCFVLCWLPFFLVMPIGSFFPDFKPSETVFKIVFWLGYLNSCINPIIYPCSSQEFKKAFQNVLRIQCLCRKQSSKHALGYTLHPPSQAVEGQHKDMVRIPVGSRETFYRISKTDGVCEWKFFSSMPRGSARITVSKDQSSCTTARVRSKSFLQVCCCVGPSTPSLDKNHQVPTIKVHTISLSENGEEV
T1 sequence (P25100 whole entry): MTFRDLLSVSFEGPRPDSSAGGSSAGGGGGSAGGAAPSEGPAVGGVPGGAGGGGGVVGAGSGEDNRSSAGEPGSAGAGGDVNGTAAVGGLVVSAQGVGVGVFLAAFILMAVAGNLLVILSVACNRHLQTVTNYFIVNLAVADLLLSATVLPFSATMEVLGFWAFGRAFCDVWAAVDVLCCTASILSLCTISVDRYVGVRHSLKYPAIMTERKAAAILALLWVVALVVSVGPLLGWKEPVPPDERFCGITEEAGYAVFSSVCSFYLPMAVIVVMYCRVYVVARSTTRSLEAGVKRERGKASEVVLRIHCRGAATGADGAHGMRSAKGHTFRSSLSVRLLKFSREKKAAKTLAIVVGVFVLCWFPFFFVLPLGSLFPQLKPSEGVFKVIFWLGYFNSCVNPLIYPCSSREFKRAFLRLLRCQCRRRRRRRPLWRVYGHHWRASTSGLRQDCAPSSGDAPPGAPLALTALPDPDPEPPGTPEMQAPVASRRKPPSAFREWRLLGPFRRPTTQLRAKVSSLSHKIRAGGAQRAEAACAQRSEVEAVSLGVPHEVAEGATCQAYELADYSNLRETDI
T1 sequence (P35368 whole entry): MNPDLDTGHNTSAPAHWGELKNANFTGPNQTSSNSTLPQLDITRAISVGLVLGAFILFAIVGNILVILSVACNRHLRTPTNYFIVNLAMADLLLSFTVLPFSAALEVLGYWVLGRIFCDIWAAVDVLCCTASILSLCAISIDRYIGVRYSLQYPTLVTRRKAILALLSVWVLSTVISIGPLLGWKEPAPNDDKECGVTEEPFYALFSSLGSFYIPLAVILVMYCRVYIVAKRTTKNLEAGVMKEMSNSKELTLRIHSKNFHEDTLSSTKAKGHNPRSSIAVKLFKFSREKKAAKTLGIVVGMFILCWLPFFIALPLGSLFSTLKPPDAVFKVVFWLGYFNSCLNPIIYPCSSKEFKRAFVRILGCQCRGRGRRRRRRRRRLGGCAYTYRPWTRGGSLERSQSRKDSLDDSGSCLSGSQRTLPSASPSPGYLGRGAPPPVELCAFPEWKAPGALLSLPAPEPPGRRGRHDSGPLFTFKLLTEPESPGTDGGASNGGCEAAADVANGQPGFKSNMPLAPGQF
Kind of data set: Binding affinity to alpha1 adrenergic receptor (unknown origin). The format is protein assay.

Data set [2] relates to Rattus norvegicus. Kind of data set: Memory enhancement effect in rat assessed as increase in total exploratory time for novel objects at 0.01 mg/kg, po administered 1 hr prior to acquisition trial and measured after 24 hrs by novel object recognition test. Type of data set: functional, organism-based. As to conditions: time 25.0 hrs. The essentials:
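Rat novel object recognition, n = 10. Oral dosing in 30% PEG 400 1 h before the acquisition trial with two identical objects. At 24 h one object was replaced by a novel one and exploration times were scored. Mean ± SEM, post-hoc Student's t-test versus vehicle.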

A short description of data set [3]: Apparent oral clearance in rat at 10 mg/kg, po. Type of data set: ADME, organism-based. As to conditions: in vivo. An outline of the steps: (§1)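 Male rats, n = 6 per group, given a single oral dose of 10 mg/kg. PK parameters taken from serum concentration–time profiles: Cmax, Tmax, t1/2, AUC0-t, AUC0-∞, CL/F, F%.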
Data set [4] in a line: Tmax in rat at 10 mg/kg, po. Type of data set: ADME, organism-based. The note with it: in vivo. The essentials: as §1
Data set [5] concerns the target T2, Alpha-2A adrenergic receptor (Homo sapiens, UniProt P08913).
T2 sequence (P08913 whole entry): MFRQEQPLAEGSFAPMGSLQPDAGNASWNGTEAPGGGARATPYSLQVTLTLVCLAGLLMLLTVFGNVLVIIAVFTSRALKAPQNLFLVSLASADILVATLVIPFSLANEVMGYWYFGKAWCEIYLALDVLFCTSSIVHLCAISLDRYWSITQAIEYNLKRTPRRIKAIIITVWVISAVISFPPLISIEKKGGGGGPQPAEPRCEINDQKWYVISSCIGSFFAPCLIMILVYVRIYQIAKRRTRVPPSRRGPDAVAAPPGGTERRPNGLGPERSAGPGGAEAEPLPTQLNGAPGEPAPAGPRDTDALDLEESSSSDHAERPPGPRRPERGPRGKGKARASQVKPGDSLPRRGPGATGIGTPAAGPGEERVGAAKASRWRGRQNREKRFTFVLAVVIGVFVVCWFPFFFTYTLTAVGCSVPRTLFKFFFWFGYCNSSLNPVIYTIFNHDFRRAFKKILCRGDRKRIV
Kind of data set: Binding affinity to alpha2 adrenergic receptor (unknown origin). The essentials:
(§2)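 Radioligand displacement binding. Ki is the mean ± SEM of three experiments.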

Data set [6] in a line: Oral bioavailability in rat at 10 mg/kg. The format is ADME, organism-based. The note with it: in vivo. An outline of the steps: as §1
Data set [7] is described as follows: AUC (0 to infinity) in rat at 3 mg/kg, iv. The format is ADME, organism-based. Also noted: route intravenous, time infinity, dose 3 mg/kg. The note with it: in vivo. An outline of the steps: (§3)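 Male rats, n = 6 per group, given a single intravenous dose of 3 mg/kg. PK parameters taken from serum concentration–time profiles: t1/2, AUC0-t, AUC0-∞, clearance.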

Data set [8] addresses 5-hydroxytryptamine receptor 2A (Homo sapiens, UniProt P28223). Kind of data set: Binding affinity to 5HT2A receptor (unknown origin).
The target in data set [9] is T3, 5-hydroxytryptamine receptor 1A (Homo sapiens, UniProt P08908).
T3 sequence (P08908 whole entry): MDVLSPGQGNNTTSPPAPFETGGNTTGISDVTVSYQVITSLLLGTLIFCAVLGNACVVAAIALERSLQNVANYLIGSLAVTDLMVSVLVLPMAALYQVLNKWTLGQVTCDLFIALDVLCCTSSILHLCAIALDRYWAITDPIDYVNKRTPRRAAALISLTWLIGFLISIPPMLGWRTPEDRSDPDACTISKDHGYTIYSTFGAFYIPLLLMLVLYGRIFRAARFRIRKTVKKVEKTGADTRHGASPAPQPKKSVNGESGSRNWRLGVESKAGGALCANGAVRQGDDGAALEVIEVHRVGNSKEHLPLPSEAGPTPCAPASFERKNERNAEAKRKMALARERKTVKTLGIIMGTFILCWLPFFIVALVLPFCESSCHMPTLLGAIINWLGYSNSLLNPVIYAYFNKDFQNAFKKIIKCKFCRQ
Briefly: Binding affinity to 5HT1A receptor (unknown origin). An outline of the steps:
as §2

Data set [10] in a line: AUC (0 to t) in rat at 3 mg/kg, iv. The format is ADME, organism-based. Also noted: dose 3 mg/kg. The note with it: in vivo. An outline of the steps: as §3

The source of these data is ChEMBL document CHEMBL4725387, “Synthesis and pharmacological evaluation of piperidine (piperazine)-amide substituted derivatives as multi-target antipsychotics” (Bioorg Med Chem Lett, 2020).

Active and inactive are the calls of the source. No cut-off for these calls is given here.

Sequence of 5-hydroxytryptamine receptor 2A (P28223 whole entry): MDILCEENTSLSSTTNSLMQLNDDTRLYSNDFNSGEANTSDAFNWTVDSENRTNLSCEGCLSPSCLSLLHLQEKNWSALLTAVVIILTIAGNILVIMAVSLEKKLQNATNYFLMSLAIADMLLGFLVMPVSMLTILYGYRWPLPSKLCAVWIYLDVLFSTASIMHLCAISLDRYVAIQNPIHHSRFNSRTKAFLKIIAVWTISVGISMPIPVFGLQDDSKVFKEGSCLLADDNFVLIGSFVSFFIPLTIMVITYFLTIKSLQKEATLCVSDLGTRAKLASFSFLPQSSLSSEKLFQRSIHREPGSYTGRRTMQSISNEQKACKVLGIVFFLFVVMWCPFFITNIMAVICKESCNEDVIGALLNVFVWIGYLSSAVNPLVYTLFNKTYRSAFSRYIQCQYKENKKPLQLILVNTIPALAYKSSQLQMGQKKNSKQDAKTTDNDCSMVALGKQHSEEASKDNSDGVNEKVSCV

As to `CC(=O)Nc1ccc(OCCCN2CCC(c3noc4cc(F)ccc34)CC2)cc1`, the Ki in [1] came out at 3296 nM; in data set [5], 16.3 nM; in data set [8], 7.8 nM; in [9], 3.5 nM. The outcome in data set [2] was inactive. In addition, the apparent clearance CL/F in [3] is 0.173 mL/min. In addition, the time to peak (Tmax) in data set [4] was 7 h. In [6], this compound came in with an F of 31.04%. Also, the AUC in [7] was 931.48 ng·h/mL. The compound also registered an AUC(0-t) in data set [10] of 879 ng·h/mL.

The term Ki denotes the equilibrium dissociation constant of an inhibitor or competing ligand from its target. The CL/F is the apparent clearance, not corrected for the fraction that reaches the circulation. A word on the Tmax: it is the time at which the peak concentration occurs. The AUC is concentration integrated over time. By AUC(0-t) is commonly meant the area under the concentration-time curve up to a stated or last time point. A lower AUC(0-t) goes with low exposure.
